The values below come from ChEMBL document CHEMBL1124390, “Synthesis and antiviral activity of phosphonoacetic and phosphonoformic acid esters of 5-bromo-2'-deoxyuridine and related pyrimidine nucleosides and acyclonucleosides” (1989).

Common to all, as to assay type: functional
Assay [1] concerns Human alphaherpesvirus 2. Description: Concentration required to reduce the number of viral plaques […] cell monolayers of herpes simplex virus type 2. The procedure, abridged: (§1)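 Plaque-reduction assay on Vero monkey kidney cells grown in DMEM + 10% v/v newborn bovine serum. HSV-1 strain HFEM or HSV-2 strain 3345, 50 pfu in duplicate, adsorbed at 4 °C to drained monolayers. Serum-free medium with carboxymethylcellulose plus compound dilution series added; 3 days at 37 °C. Formaldehyde fixation, Giemsa stain; ID50 interpolated from plotted results.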

Assay [2] concerns Human alphaherpesvirus 1. Description: Concentration required to reduce the number of viral plaques […] cell monolayers of herpes simplex virus type 1. The procedure, abridged:
as §1

Assay [3] deals with Human alphaherpesvirus 1. Description: Concentration required to protect 50% of mice against a systemic infection of HSV-1. The procedure, abridged: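 Swiss albino mice (9-12 g) given test substance 0.5 mL ip at -24, 0 and +24 h relative to infection (three treatments); controls got 0.5 mL water ip on the same schedule. Infection ip with approx 10x LD50 of HSV-1. Survivors counted on day 21; PD50 derived by Reed-Muench method.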

`Nc1nc2c(ncn2COCCO)c(=O)[nH]1` [ACYCLOVIR]: the results for the ID50 in assay [1] and in assay [2] were 2.2 µM and 1.3 µM, respectively.
The matching figures for `O=c1[nH]c(=O)n([C@H]2C[C@H](O)[C@@H](CO)O2)cc1I` [IDOXURIDINE]: 2.3 µM and 2 µM.
As for `Nc1nc(=O)n([C@H]2C[C@H](O)[C@@H](CO)O2)cc1Br`, the ID50 in assay [1] came out at 0.15 µM; in assay [2], 1.5 µM.
The matching figures for `Nc1ncc([C@@H]2O[C@H](COP(=O)(O)CC(=O)O)[C@@H](O)[C@H]2O)c(=O)[nH]1`: 770 µM and 780 µM.
Turning to `O=C(O)CP(=O)(O)OC[C@H]1OC(n2ccc(=O)[nH]c2=O)[C@H](O)[C@@H]1O` (stereo partly specified), the PD50 in assay [3] is 0.31 mM/kg. The ID50 in assay [2] was determined as 300 µM.
In assay [3], `Nc1ncnc2c1ncn2[C@@H]1O[C@H](COP(=O)(O)CC(=O)O)[C@@H](O)[C@H]1O` yielded a PD50 of 0.4 mM/kg. In addition, the ID50 in assay [2] was determined as 580 µM.
Turning to `C=Cc1cn(C2O[C@H](COP(=O)(O)CC(=O)O)[C@@H](O)[C@@H]2O)c(=O)[nH]c1=O` (stereo partly specified), the ID50 in assay [1] and in assay [2] was more than 2000 µM throughout.
In assay [3], `Nc1nc(O)c2ncn(C3O[C@H](COP(=O)(O)CC(=O)O)[C@@H](O)[C@H]3O)c2n1` (stereo partly specified) had a PD50 of 0.36 mM/kg. The ID50 in assay [1] and in assay [2] was more than 2000 µM throughout.
In the case of `Nc1ncnc2c1ncn2[C@H]1C[C@H](O)[C@@H](COP(=O)(O)CC(=O)O)O1`, the PD50 in assay [3] was determined as 1.05 mM/kg. For the same molecule, the ID50 in assay [1] and in assay [2] was more than 2000 µM each time.
With `O=C(O)CP(=O)(O)OC[C@H]1OC(n2cc(I)c(=O)[nH]c2=O)[C@@H](O)[C@@H]1O` (stereo partly specified), the ID50 in assay [1] and in assay [2] was more than 2000 µM throughout.
Turning to `Nc1ncnc2c1ncn2[C@@H]1O[C@H](CO)[C@@H](O)[C@@H]1O` [VIDARABINE], the ID50 was 75 µM in assay [1] and 11 µM in assay [2].
On to `O=C(O)CP(=O)(O)OC[C@H]1O[C@@H](n2cc(I)c(=O)[nH]c2=O)C[C@@H]1O`, for which the PD50 in assay [3] was 0.21 mM/kg. In addition, the ID50 was determined as 10 µM in assay [1] and 40 µM in assay [2].
For the molecule `O=C(O)CP(=O)(O)OC[C@H]1O[C@@H](n2cc(Br)c(=O)[nH]c2=O)C[C@@H]1O`, the PD50 in assay [3] was 0.2 mM/kg. Besides, the ID50 in assay [1] amounted to 1.2 µM; in assay [2], 16 µM.
Take `O=c1[nH]c(=O)n([C@H]2C[C@H](O)[C@@H](CO)O2)cc1/C=C/Br` [BRIVUDINE]: the values for the ID50 in assay [1] and in assay [2] were 4.2 µM and 0.6 µM, respectively.
Take `Nc1nc(O)c2ncn(COCCOP(=O)(O)CC(=O)O)c2n1`: the ID50 worked out at 1500 µM in assay [1] and 1800 µM in assay [2].
Consider `O=c1[nH]c(=O)n([C@H]2C[C@H](O)[C@@H](CO)O2)cc1Br` [BROXURIDINE], for which the values for the ID50 in assay [1] and in assay [2] were 0.7 µM and 2 µM, respectively.
The matching figures for `CCc1cn([C@H]2C[C@H](O)[C@@H](COP(=O)(O)CC(=O)O)O2)c(=O)[nH]c1=O`: 700 µM and 300 µM.
The molecule `O=C(O)CP(=O)(O)O` [FOSFONET] displayed a PD50 in assay [3] of 0.67 mM/kg. Besides, the ID50 was determined as 240 µM in assay [1] and 230 µM in assay [2].
With `C#Cc1cn([C@H]2C[C@H](O)[C@@H](CO)O2)c(=O)[nH]c1=O`, the ID50 in assay [1] and in assay [2] was 11 µM each time.
For `CCc1cn([C@H]2C[C@H](O)[C@@H](CO)O2)c(=O)[nH]c1=O` [EDOXUDINE], the figures for the ID50 in assay [1] and in assay [2] were 23 µM and 40 µM, respectively.
In the same order, the values of `Cc1cn(C2O[C@H](COP(=O)(O)CC(=O)O)[C@@H](O)[C@@H]2O)c(=O)[nH]c1=O` (stereo partly specified) are more than 2000 µM and more than 2000 µM.
Take `O=C(O)CP(=O)(O)OC[C@H]1O[C@@H](n2cc(/C=C/Br)c(=O)[nH]c2=O)C[C@@H]1O`: the values for the ID50 in assay [1] and in assay [2] were 1000 µM and 2.7 µM, respectively.
As to `O=C(O)P(=O)(O)O` [FOSCARNET], the ID50 was found to be 120 µM in assay [1] and 130 µM in assay [2].
In the same order, the values of `C=Cc1cn([C@H]2C[C@H](O)[C@@H](COP(=O)(O)CC(=O)O)O2)c(=O)[nH]c1=O` are 50 µM and 14 µM.
`O=c1[nH]c(=O)n(C2O[C@H](CO)[C@@H](O)[C@@H]2O)cc1I` (stereo partly specified): the ID50 in assay [1] worked out at 60 µM; in assay [2], 13 µM.
The matching figures for `O=C(O)P(=O)(O)OC[C@H]1O[C@@H](n2cc(Br)c(=O)[nH]c2=O)C[C@@H]1O`: 0.44 µM and 4.6 µM.
The matching figures for `C=Cc1cn([C@H]2C[C@H](O)[C@@H](CO)O2)c(=O)[nH]c1=O`: 2 µM and 0.8 µM.
The matching figures for `O=C(CP(=O)(O)O)OC[C@H]1O[C@@H](n2cc(Br)c(=O)[nH]c2=O)C[C@@H]1O`: 7.4 µM and 12 µM.
Regarding `CC(=O)c1cn(C2O[C@H](COP(=O)(O)CC(=O)O)[C@@H](O)[C@@H]2O)c(=O)[nH]c1=O` (stereo partly specified), the ID50 in assay [1] and in assay [2] was more than 2000 µM each time.
For `Cc1cn([C@@H]2O[C@H](CO)[C@@H](O)[C@@H]2O)c(=O)[nH]c1=O`, the ID50 in assay [1] was determined as 19 µM; in assay [2] it was 10 µM.
Take `Nc1ncnc2c1ncn2[C@@H]1O[C@H](COP(=O)(O)CC(=O)O)[C@@H](O)[C@@H]1O`: the PD50 in assay [3] is 0.53 mM/kg. In addition, the ID50 in assay [1] and in assay [2] was more than 2000 µM in each case.
On to `Nc1nc(=O)n([C@H]2C[C@H](O)[C@@H](COP(=O)(O)CC(=O)O)O2)cc1Br`, for which the ID50 in assay [1] amounted to 15 µM; in assay [2], 72 µM.
In the same order, the values of `O=c1[nH]c(=O)n([C@@H]2O[C@H](CO)[C@@H](O)[C@@H]2O)cc1Br` are 5.9 µM and 5 µM.
For the molecule `C#Cc1cn([C@H]2C[C@H](O)[C@@H](COP(=O)(O)CC(=O)O)O2)c(=O)[nH]c1=O`, the ID50 in assay [1] and in assay [2] was more than 200 µM each time.
In assay [3], `Cc1cn([C@H]2C[C@H](O)[C@@H](COP(=O)(O)CC(=O)O)O2)c(=O)[nH]c1=O` showed a PD50 of 0.45 mM/kg. Also, the ID50 worked out at 160 µM in assay [1] and 400 µM in assay [2].
For `O=C(O)CP(=O)(O)OC[C@H]1OC(n2cc(Br)c(=O)[nH]c2=O)[C@@H](O)[C@@H]1O` (stereo partly specified), the ID50 in assay [1] and in assay [2] was more than 2000 µM throughout.
For `Nc1ccn(C2O[C@H](COP(=O)(O)CC(=O)O)[C@@H](O)[C@H]2O)c(=O)n1` (stereo partly specified), the ID50 worked out at 1200 µM in assay [1] and 1600 µM in assay [2].
